Test results from paper PMC6543826 (Bioorganic chemistry, 2018).
Like-named read-outs stand apart in the source and are kept apart here.

Experiments:
[1] = test system: A498; assay: NCI-60 SRB screen, Renal cancer; assay type: cell-based, human; settings: for Growth percent (G%): A498, 10^−5 M, 48 h
[2] = test system: A375 cells; assay: IncuCyte real time proliferation assay; assay type: cell-based, human; settings: imaged every 1 h for 90 h
Summary of the method: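 Real-time growth: 2000 A375 cells per well adhered for 24 h, then were treated with a range of test compound doses. Phase images were taken on IncuCyte ZOOM (10× objective) every 1 h for 90 h in total. Growth confluence was estimated from the images and plotted.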

[3] = test system: COLO 205; assay: NCI-60 SRB screen, Colon cancer; assay type: cell-based
Summary of the method: (§1)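 Five-dose NCI-60 protocol (DTP, NCI). Absorbance was read at time zero (Tz), for untreated control (C) and at five compound levels (Ti), with SRB protein-stain end point read spectrophotometrically. GI50 from [(Ti−Tz)/(C−Tz)]×100 = 50; TGI from Ti = Tz; LC50 from [(Ti−Tz)/Tz]×100 = −50. A parameter not reached is given as greater than the highest concentration tested.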

[4] = test system: NCI-60 panel of tumor cell lines; assay: cells; settings: Homo sapiens
[5] = test system: MDA-MB-231/ATCC; assay: NCI-60 SRB screen, Breast cancer; assay type: cell-based
Summary of the method: as §1

[6] = test system: 786–0; assay: NCI-60 SRB screen, Renal cancer; assay type: cell-based
Summary of the method: as §1

[7] = test system: UACC-257; assay: NCI-60 SRB screen, Melanoma; assay type: cell-based
Summary of the method: as §1

[8] = test system: NCI/ADR-RES; assay: NCI-60 SRB screen, Ovarian cancer; assay type: cell-based
Summary of the method: as §1

[9] = test system: HS 578 T; assay: NCI-60 SRB screen, Breast cancer; assay type: cell-based
Summary of the method: as §1

[10] = test system: TK-10; assay: NCI-60 SRB screen, Renal cancer; assay type: cell-based
Summary of the method: as §1

[11] = molecular target: ERK2 (Rattus norvegicus, UniProt P63086); assay: steady-state kinetic experiments, ERK2 with varied Mg-ATP; assay type: biochemical; settings: versus ATP, double reciprocal plot
Summary of the method: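 Activated rat ERK2 was run in the radiometric kinase buffer with 50 μM His-Ets-1. Mg-ATP was varied (10–2000 μM) at several fixed test compound concentrations (0–54 μM). Initial rates were taken from product-versus-time plots. Mechanism was assessed from a double-reciprocal plot of 1/V0 versus 1/[Mg-ATP].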

ERK2, sequence (P63086 whole entry): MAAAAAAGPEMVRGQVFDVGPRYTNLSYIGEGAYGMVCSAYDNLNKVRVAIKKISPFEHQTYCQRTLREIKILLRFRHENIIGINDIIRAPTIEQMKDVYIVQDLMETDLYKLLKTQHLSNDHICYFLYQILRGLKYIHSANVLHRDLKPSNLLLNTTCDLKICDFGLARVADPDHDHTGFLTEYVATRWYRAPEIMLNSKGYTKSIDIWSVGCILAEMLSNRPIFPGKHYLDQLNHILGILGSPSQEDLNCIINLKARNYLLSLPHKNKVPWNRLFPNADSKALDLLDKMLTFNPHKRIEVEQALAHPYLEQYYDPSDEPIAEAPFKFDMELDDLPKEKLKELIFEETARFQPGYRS

`O=C1c2ccccc2C(=O)c2c1oc1c2c(=O)[nH]c2ccccc21` [3a, Naphtho[2′,3′:4,5]furo[3,2-c]quinoline-6,7,12(5H)-trione] was tested, and the “Growth percent (G%)” value [1] was 103.58%.

With `O=C1c2ccccc2C(=O)c2c1oc1c2c(=O)[nH]c2ccc(Cl)cc21` [3b, 2-Chloronaphtho[2′,3′:4,5]furo[3,2-c]quinoline-6,7,12(5H)-trione] the “A375 real time proliferation (growth confluence), in words” value [2] was “dose-dependent inhibition”, the TGI ([3]; COLO 205, five-dose) was 27540 nM and the GI50 ([3]; Homo sapiens, COLO 205) was 10500 nM. The CC50 ([3]; Homo sapiens, COLO 205, read-out: LC50) was 72400 nM, the GI50 ([4]; read-out: GI50, average across all cell lines tested) was 240 nM and the GI50 ([4]; read-out: GI50 values, range over all cell lines) was 140 to 10500 nM. It also gave a CC50 ([4]; read-out: LC50, average) of 7580 nM, a GI50 ([5]; Homo sapiens, MDA-MB-231) of 170 nM and a CC50 ([5]; Homo sapiens, MDA-MB-231, read-out: LC50) of 2820 nM. For the same compound, the TGI ([5]; MDA-MB-231/ATCC, five-dose) was 510 nM, the TGI ([6]; 786–0, five-dose) was 540 nM and the GI50 ([6]; Homo sapiens, 786-0) was 220 nM. For the same compound, the CC50 ([6]; Homo sapiens, 786-0, read-out: LC50) was 2450 nM, the GI50 ([7]; Homo sapiens, UACC-257) was 1320 nM and the CC50 ([7]; Homo sapiens, UACC-257, read-out: LC50) was 8510 nM. For the same compound, the TGI ([7]; UACC-257, five-dose) was 3390 nM, the GI50 ([8]; Homo sapiens) was 350 nM and the CC50 ([8]; Homo sapiens, read-out: LC50) was 34700 nM. The TGI ([8]; five-dose) was 1780 nM, the “Growth percent (G%)” value [1] was 80.44% and the TGI ([1]; A498, five-dose) was 950 nM. The GI50 ([1]; Homo sapiens, A498) was 210 nM, the CC50 ([1]; Homo sapiens, A498, read-out: LC50) was 3550 nM and the TGI ([9]; HS 578 T, five-dose) was 1380 nM. For the same compound, the GI50 ([9]; Homo sapiens, Hs-578T) was 260 nM, the CC50 ([9]; Homo sapiens, Hs-578T, read-out: LC50) was over 100000 nM and the GI50 ([10]; Homo sapiens, TK-10) was 380 nM. The CC50 ([10]; Homo sapiens, TK-10, read-out: LC50) was 6030 nM and the TGI ([10]; TK-10, five-dose) was 1100 nM.

With `O=C1C(Cl)=C(c2c(O)c3c(=O)n(-c4ccccc4)c4ccccc4c3oc2=O)C(=O)c2ccccc21` [compound 6, 3-(3-Chloro-1,4-dioxo-1,4-dihydronaphthalen-2-yl)-4-hydroxy-6-phenyl-2H-pyrano[3,2-c]quinoline-2,5(6H)-dione] the “A375 real time proliferation (growth confluence), in words” value [2] was “dose-dependent inhibition” and the “mechanism of ERK2 inhibition” value [11] was “competitive inhibition”.
